This is a sample that favours compounds with a hit; in the whole collection about 3.3% have one here.
5HT1E ag = activates the human 5-HT1E serotonin receptor; P28566; CHO 5-HT1E Ga15 NFAT-bla reporter, FRET; 0% DMSO wells, 100% control agonist wells; activation, % at 6 µM; 65,000 tested, 0.69% active;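 active = activation above a set limit, the screen-wide mean activation plus 3 SD, cut at about 8.5% in these data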;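 also: 100% = positive control agonist at 1 µM giving full maximal response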
Jurkat viability = cytotoxic compounds reducing Jurkat cell viability; Jurkat E6.1 viability, ATP luminescence, 48 h; AID 463; 56,000 tested, 1.2% active; inhibition, % at 4 µM;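 active = inhibition above the mean inhibition of all tested compounds plus 3 SD, cut at about 28% in these data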
5HT1a antag = blocks the human serotonin 5-HT1a receptor; P08908; CHO 5-HT1a Ga15 NFAT-bla reporter, antagonist mode; inhibition, % at 10 µM; 62,000 tested, 0.68% active; AID 612;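 active = inhibition above the mean of all tested compounds plus 3 SD, cut at about 43% in these data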;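 also: receptor stimulated by 5-CT agonist at 100 nM near EC80; beta-lactamase reporter measured by ratiometric fluorescence of a cleavable substrate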
Target sequence (P08908 whole entry, looked up): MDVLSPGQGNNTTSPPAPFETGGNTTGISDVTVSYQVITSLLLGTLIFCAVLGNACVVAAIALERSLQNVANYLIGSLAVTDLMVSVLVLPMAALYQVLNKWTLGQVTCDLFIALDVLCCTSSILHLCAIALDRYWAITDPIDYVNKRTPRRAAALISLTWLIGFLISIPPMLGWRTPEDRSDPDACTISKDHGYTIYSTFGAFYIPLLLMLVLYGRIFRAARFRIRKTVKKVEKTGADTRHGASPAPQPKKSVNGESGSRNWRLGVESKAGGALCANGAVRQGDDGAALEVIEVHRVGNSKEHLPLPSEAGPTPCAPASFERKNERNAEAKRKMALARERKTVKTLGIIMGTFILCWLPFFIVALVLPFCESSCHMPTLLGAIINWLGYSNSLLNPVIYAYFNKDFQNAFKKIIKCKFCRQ
HTR1E antagonist = blocks the human 5-HT1E serotonin receptor | CHO 5-HT1E Ga15 NFAT-bla reporter, FRET, antagonist | AID 571 | 65,000 tested, 0.99% active | P28566 | inhibition, % at 6 µM;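 active = inhibition above a set limit, the mean inhibition across every tested compound plus 3 SD, cut at about 29% in these data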;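 also: signal is the 460 over 535 nm emission ratio of beta-lactamase substrate; 0% = agonist plus DMSO wells and 100% = wells without agonist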
HEK293 NFkB inh = lowers PMA/ionomycin-induced NF-kB signal in HEK293 cells. HEK-293 NF-kB luciferase reporter, luminescence. inhibition, % at 3 µM. 62,000 tested, 0.21% active;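 active = inhibition above the mean of all tested compounds plus 3 SD, cut at about 40% in these data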;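 also: 0% = stimulated DMSO wells and 100% = 10 µM reference inhibitor 5653914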
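Timing: 1 h pretreatment, 16 h stimulation, 37 °C; system: HEK-293 cells with stable firefly luciferase reporter driven by four HIV NF-kB elements; doses: 3 µM once, 0.30% DMSO; measured by: luciferase luminescence; control set: DMSO and 10 µM reference inhibitor; repeats: single test; reagent: PMA plus ionomycin mix as NF-kB-activating stimulus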
5HT1a ag = 5-HT1a (human) receptor agonism; activation, % at 10 µM; 65,000 tested, 0.56% active; CHO 5-HT1a Ga15 NFAT-bla reporter, FRET ratio; 0% basal, 100% maximal reference agonist; AID 567; P08908;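 active = activation above the screen-wide mean activation plus 3 SD, cut at about 19% in these data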;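 also: 0% = DMSO wells and 100% = 5-CT at EC100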
Numbers without * were called inactive.

Results for C=C1[C@@H](C)C2[C@H](Cc3ccccc3)NC(=O)[C@]23OC(=O)CC[C@H](O)CCC[C@H](C)C/C=C/[C@H]3[C@@H]1O (some centres not stated) ?
5HT1E ag: 0.5; HTR1E antagonist: 33.5*; 5HT1a ag: -2.0

Results for COc1cc(CNc2ccc(C)c(C)c2)cc(OC)c1OC ?
5HT1E ag: -0.5; Jurkat viability: 88.0*; 5HT1a antag: 10.8; HTR1E antagonist: 10.8; HEK293 NFkB inh: 27.8; 5HT1a ag: -3.5

Results for COc1ccccc1N1CCN(CCNC(=O)Nc2cccc(C)c2C)CC1 ?
5HT1E ag: 7.5; Jurkat viability: 1.8; 5HT1a antag: 12.9; HTR1E antagonist: 6.0; HEK293 NFkB inh: 7.8; 5HT1a ag: 40.5*

Results for O=C1NC2(CCCC2)N=C1c1ccc(Cl)cc1 ?
5HT1E ag: -1.3; Jurkat viability: 6.7; 5HT1a antag: 5.2; HTR1E antagonist: -8.3; HEK293 NFkB inh: -4.3; 5HT1a ag: -1.3

Results for COc1ccc(C(NC(C)=O)c2ccc3cccnc3c2O)c(OC)c1 (configuration not stated) ?
5HT1E ag: -0.1; Jurkat viability: 85.7*; 5HT1a antag: 17.5; HTR1E antagonist: 13.0; HEK293 NFkB inh: 31.1; 5HT1a ag: -2.4

What do the screens show for `CC(C)(C)NC(=O)C(c1ccco1)N(C(=O)Cn1nnc(-c2ccc(F)cc2)n1)c1ccccc1F` (configuration not stated)?
5HT1E ag: 0.9; Jurkat viability: -3.9; 5HT1a antag: 0.7; HTR1E antagonist: -0.2; HEK293 NFkB inh: 3.0; 5HT1a ag: 3.3

What do the screens show for `CCCNC(=O)NC(=O)COC(=O)c1ccc(OC)c(S(=O)(=O)N2CCCc3ccccc32)c1`?
5HT1E ag: -0.2; Jurkat viability: -0.5; 5HT1a antag: -9.2; HTR1E antagonist: -9.6; HEK293 NFkB inh: 0.0; 5HT1a ag: -1.2

How did O=C(Nc1nc2ccccc2n1CCOc1ccc(Cl)cc1)c1ccco1 do in these assays?
5HT1E ag: 2.1; Jurkat viability: 23.6; 5HT1a antag: 39.4; HTR1E antagonist: 7.7; HEK293 NFkB inh: 6.1; 5HT1a ag: -0.4

What do the screens show for `CCCCNC(=O)c1ccccc1C(=O)NCCCC`?
5HT1E ag: -0.6; Jurkat viability: 4.2; 5HT1a antag: -5.0; HTR1E antagonist: 3.2; HEK293 NFkB inh: 5.6; 5HT1a ag: 0.0

Results for CCOc1ccccc1Cn1c(=O)oc2ccc(C)cc21 ?
5HT1E ag: -2.7; Jurkat viability: -2.5; 5HT1a antag: 20.8; HTR1E antagonist: 7.7; HEK293 NFkB inh: 18.1; 5HT1a ag: 0.7

What do the screens show for `Cc1oc(-c2ccc(Cl)cc2)nc1CN1CCCC(C(=O)N2CCc3ccccc32)C1` (configuration not stated)?
5HT1E ag: 0.7; Jurkat viability: -5.2; 5HT1a antag: -10.0; HTR1E antagonist: -6.0; HEK293 NFkB inh: 12.6; 5HT1a ag: -2.6

What do the screens show for `Cn1cnnc1SCC(=O)Nc1ccccc1Sc1ccccc1`?
5HT1E ag: 0.2; Jurkat viability: -5.7; 5HT1a antag: -9.7; HTR1E antagonist: -4.3; HEK293 NFkB inh: 6.7; 5HT1a ag: 310.6*

Results for O=C(C1CCN(S(=O)(=O)c2cccc3cccnc23)CC1)N1CCN(c2ccc(Cl)cc2)CC1 ?
5HT1E ag: 2.1; Jurkat viability: 38.0*; 5HT1a antag: 2.6; HTR1E antagonist: -1.3; HEK293 NFkB inh: 17.1; 5HT1a ag: 1.2

Results for COc1ccccc1OCCCn1c(=O)oc2ccc(C)cc21 ?
5HT1E ag: -0.5; Jurkat viability: -7.8; 5HT1a antag: -11.2; HTR1E antagonist: -1.1; HEK293 NFkB inh: 9.7; 5HT1a ag: -0.4

How did OCCN(CCO)c1ncnc2c1sc1nc(N3CCOCC3)c3c(c12)CCCC3 do in these assays?
5HT1E ag: 0.6; HTR1E antagonist: 30.7*; 5HT1a ag: 5.6

What do the screens show for `CCOC(=O)c1c(C)c(C(=O)Nc2cc(F)ccc2F)c(C)n1C`?
5HT1E ag: 0.0; Jurkat viability: 40.0*; 5HT1a antag: 10.9; HTR1E antagonist: 4.3; HEK293 NFkB inh: 16.8; 5HT1a ag: -2.2

How did COc1ccccc1N1CCN(C/C=C/c2ccc(N(C)C)cc2)CC1 do in these assays?
5HT1E ag: 9.7*; Jurkat viability: -5.6; 5HT1a antag: 78.7*; HTR1E antagonist: -17.6; HEK293 NFkB inh: 5.4; 5HT1a ag: -1.2

How did Cc1cc(O)ccc1Nc1nc2ccccc2nc1Nc1ccc(O)cc1C do in these assays?
5HT1E ag: -0.2; Jurkat viability: -2.9; 5HT1a antag: 4.2; HTR1E antagonist: 1.0; HEK293 NFkB inh: 9.2; 5HT1a ag: 3.4

Results for CCOc1cc(NC(=O)C2CC2)c(OCC)cc1NC(=O)c1cccnc1 ?
5HT1E ag: -0.1; Jurkat viability: 0.6; 5HT1a antag: -7.7; HTR1E antagonist: -7.9; HEK293 NFkB inh: 10.4; 5HT1a ag: -1.9

What do the screens show for `O=C(O)CCCC(=O)N1CCN(c2cccc(Cl)c2)CC1`?
5HT1E ag: 1.3; Jurkat viability: -5.0; 5HT1a antag: 0.2; HTR1E antagonist: -3.0; HEK293 NFkB inh: 3.3; 5HT1a ag: 0.3

What do the screens show for `Cc1ccc(S(=O)(=O)N2CCSC2c2ccco2)cc1` (configuration not stated)?
5HT1E ag: 0.1; Jurkat viability: -1.6; 5HT1a antag: 7.2; HTR1E antagonist: 9.7; HEK293 NFkB inh: 17.8; 5HT1a ag: 1.2

Results for O=C(NCc1cccs1)C1CCN(S(=O)(=O)c2cccc3cccnc23)CC1 ?
5HT1E ag: -1.7; Jurkat viability: -1.0; 5HT1a antag: 22.1; HTR1E antagonist: 20.8; HEK293 NFkB inh: -4.5; 5HT1a ag: 2.1

What do the screens show for `O=S(=O)(Nc1ccc(N2CCOCC2)cc1)c1cccs1`?
5HT1E ag: 10.4*; Jurkat viability: 8.4; 5HT1a antag: -10.3; HTR1E antagonist: 5.8; HEK293 NFkB inh: 14.4; 5HT1a ag: -1.8

What do the screens show for `Cc1noc(C)c1C(=O)OCC(=O)c1cc(C)n(Cc2ccccc2Cl)c1C`?
5HT1E ag: 0.4; Jurkat viability: 10.5; 5HT1a antag: -3.7; HTR1E antagonist: -0.6; HEK293 NFkB inh: 4.9; 5HT1a ag: -1.3

Results for COc1ccc2[nH]c(O)c(NC(C)=O)c2c1 ?
5HT1E ag: 12.7*; Jurkat viability: -5.4; 5HT1a antag: -2.9; HTR1E antagonist: 4.6; HEK293 NFkB inh: 1.0; 5HT1a ag: -0.9

Results for OCc1cn(-c2ccccc2)nc1-c1ccc(-c2nn(-c3ccccc3)cc2CO)cc1 ?
5HT1E ag: -0.1; 5HT1a antag: 6.6; HTR1E antagonist: 9.0; HEK293 NFkB inh: 9.9; 5HT1a ag: 0.6

Screens as filed in PubChem.
